Screens (PubChem BioAssay)
Compounds with a hit are over-represented: about 3.9% of the library has one in this group of screens.
TAAR1 antag: human TAAR1 antagonism; AID 624466; CHO RD-HGA16 TAAR1, Fluo-8 calcium fluorescence, antagonist; inhibition, % at 3 µM; 1.5% of 360,000 active; Q96RJ0;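 active means inhibition above a per-plate cutoff, the mean inhibition of test compounds on that plate plus 3 SD, cut at about 49% in these data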
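System: RD-HGA16 CHO cells with stable hTAAR1 and Gα16 | Probe or stimulus: EC80 β-phenethylamine stimulus | Dosing: 3 µM, single point | Times: Dye loading 75 min at 37 °C, then 30 min room temperature | Measured by: Fluo-8 calcium-sensitive fluorescence | Read-out basis: % inhibition of agonist calcium response | Replicates: n of 1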
HTR2A ag: mouse HTR2A agonism via beta-arrestin recruitment. AID 624169. P35363. CHO-K1 mHTR2A beta-arrestin complementation, luminescence; percent of 30 µM serotonin response. 0.66% of 360,000 active. activation, % at 7.6 µM;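 active means activation above a run cutoff, the mean activation of all tested compounds plus 3 SD, cut at about 14% in these data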
CHRM1 agonist: human M1 muscarinic receptor agonism; CHO-K1 hM1, Fluo-8 calcium fluorescence, agonist mode; 0% DMSO, 100% acetylcholine EC100; activation, % at 3 µM; 0.33% of 360,000 active;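 active means activation above the run's mean compound activation plus 3 SD, cut at about 16% in these data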;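 further: peak over basal fluorescence ratio within a 140 s kinetic read after compound addition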
Target sequence (P11229 whole entry, looked up): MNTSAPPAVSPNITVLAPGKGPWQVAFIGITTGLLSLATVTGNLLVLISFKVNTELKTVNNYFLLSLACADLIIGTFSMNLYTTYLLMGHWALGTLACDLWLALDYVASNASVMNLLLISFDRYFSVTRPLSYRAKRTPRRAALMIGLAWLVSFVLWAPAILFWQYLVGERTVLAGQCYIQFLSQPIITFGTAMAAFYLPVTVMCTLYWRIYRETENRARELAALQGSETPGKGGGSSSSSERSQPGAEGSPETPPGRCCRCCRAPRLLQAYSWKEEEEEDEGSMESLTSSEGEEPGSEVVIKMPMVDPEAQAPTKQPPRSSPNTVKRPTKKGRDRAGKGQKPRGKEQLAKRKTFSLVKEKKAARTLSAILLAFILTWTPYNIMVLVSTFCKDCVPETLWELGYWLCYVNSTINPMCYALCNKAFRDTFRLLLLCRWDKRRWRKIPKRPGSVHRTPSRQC
CHRM1 antagonist: human CHRM1 antagonism | CHO-K1 hM1, Fluo-8 calcium fluorescence, ACh EC80 antagonist | inhibition, % at 3 µM | 1.3% of 360,000 active | AID 588852;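 active means percent inhibition above its own plate's cutoff, namely the mean of that plate's compound wells plus 3 SD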;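 further: peak over basal fluorescence ratio during 140 s after agonist addition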
M1 PAM: human CHRM1 positive allosteric modulation; activation, % at 3 µM; P11229; AID 588819; 0.088% of 360,000 active; CHO-K1 hM1, Fluo-8 calcium fluorescence, ACh EC20; 0% = ACh EC20, 100% = maximal ACh; in the data active means activation above about 19%, passing the limit was not always enough
TAAR1 agonist: human TAAR1 agonism. Q96RJ0. 0.99% of 360,000 active. activation, % at 3 µM. AID 624467. CHO RD-HGA16 TAAR1, Fluo-8 calcium fluorescence; vehicle wells 0%, saturating PEA agonist 100%;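 active means activation above the mean activation of all test compounds in the run plus 3 SD, cut at about 38% in these data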
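System: CHO-derived RD-HGA16 cells with stable Gα16 and human TAAR1. Times: 17-24 h plating, Fluo-8 75 min 37 °C, 30 min RT. Measured by: calcium-sensitive Fluo-8 signal, excitation 470-495, emission 515-575 nm. Read-out basis: % activation relative to PEA EC100 response. Control set: DMSO and PEA EC100. Repeats: no replicates (n 1).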
Hits are given with their value.

How did CC(C)Cc1nc(N2CCNCC2)c(C#N)c2c1CCC2 do in these assays?
TAAR1 antag: inactive; HTR2A ag: inactive; CHRM1 agonist: inactive; CHRM1 antagonist: inactive; M1 PAM: inactive; TAAR1 agonist: inactive

Results for CC1=CC2OC3CC4OC(=O)C=CC=CC(=O)OCCC(C)C(O)C(=O)OCC2(CC1)C4(C)C31CO1 (configuration not stated) ?
TAAR1 antag: 89.2; HTR2A ag: inactive; CHRM1 agonist: inactive; CHRM1 antagonist: 36.8; M1 PAM: inactive; TAAR1 agonist: inactive

Results for CCN(CC)c1ccc(/C=N/c2sc3c(c2C#N)C2CCN3CC2)c(O)c1 ?
HTR2A ag: inactive; CHRM1 agonist: inactive; CHRM1 antagonist: inactive; M1 PAM: inactive

How did C[C@]12CC[C@@H](O)CC1=CCC1C2CC[C@@]2(C)C1CC[C@@H]2N (some centres not stated) do in these assays?
TAAR1 antag: inactive; HTR2A ag: inactive; CHRM1 agonist: inactive; CHRM1 antagonist: 26.4; M1 PAM: inactive; TAAR1 agonist: inactive

Results for COC(=O)C1=C(c2ccc(F)cc2OCc2ccccc2)C[C@@H]2CC[C@H]1N2C(=O)NCc1ccc(C)cc1 ?
TAAR1 antag: 59.7; HTR2A ag: inactive; CHRM1 agonist: inactive; CHRM1 antagonist: inactive; M1 PAM: inactive; TAAR1 agonist: inactive

What do the screens show for `O=c1[nH]c(=O)n(Cc2ccco2)c(O)c1/C=N/N1CCCCCC1`?
TAAR1 antag: inactive; HTR2A ag: inactive; CHRM1 agonist: inactive; CHRM1 antagonist: inactive; M1 PAM: inactive; TAAR1 agonist: inactive

Results for CC1Oc2cc3c(-c4c(O)cc(O)c5c(O)c6c(cc45)OC(C)C(C)C6=O)c(O)cc(O)c3c(O)c2C(=O)C1C (configuration not stated) ?
HTR2A ag: inactive; CHRM1 agonist: inactive; CHRM1 antagonist: inactive; M1 PAM: inactive

What do the screens show for `N#Cc1c(/N=C/c2c(O)n(Cc3ccco3)c(=O)[nH]c2=O)sc2c1CCCC2`?
TAAR1 antag: inactive; HTR2A ag: 18.5; CHRM1 agonist: inactive; CHRM1 antagonist: inactive; M1 PAM: inactive; TAAR1 agonist: inactive

Results for c1ccc2c(c1)Sc1ccccc1N2CC1CN2CCC1CC2 (configuration not stated) ?
TAAR1 antag: inactive; HTR2A ag: inactive; CHRM1 agonist: inactive; CHRM1 antagonist: 98.5; M1 PAM: inactive; TAAR1 agonist: inactive

What do the screens show for `NC(N)=N/N=C/c1ccc(N(c2ccccc2)c2ccccc2)cc1`?
TAAR1 antag: inactive; HTR2A ag: inactive; CHRM1 agonist: inactive; CHRM1 antagonist: inactive; M1 PAM: inactive; TAAR1 agonist: 77.2

How did Cc1ccc(CN2Cc3ccc(Br)cc3-n3nncc3C2)cc1 do in these assays?
TAAR1 antag: inactive; HTR2A ag: inactive; CHRM1 agonist: inactive; CHRM1 antagonist: inactive; M1 PAM: inactive; TAAR1 agonist: inactive

How did CC12CN3CC(C)(CN(C1)C31CCOCC1)C2=O do in these assays?
TAAR1 antag: inactive; HTR2A ag: inactive; CHRM1 agonist: inactive; CHRM1 antagonist: inactive; M1 PAM: inactive; TAAR1 agonist: inactive

Results for COc1ccc2[nH]c(C)c(CCNCc3cn(C)c4ccccc34)c2c1 ?
TAAR1 antag: inactive; HTR2A ag: inactive; CHRM1 agonist: inactive; CHRM1 antagonist: inactive; M1 PAM: inactive; TAAR1 agonist: inactive

What do the screens show for `CCc1nc(N2CCNCC2)c(C#N)c2c1CSC(C)(C)C2`?
TAAR1 antag: inactive; HTR2A ag: inactive; CHRM1 agonist: inactive; CHRM1 antagonist: 47.1; M1 PAM: inactive; TAAR1 agonist: inactive

What do the screens show for `COC(=O)C1=C(c2cc3ccccc3s2)C[C@@H]2CC[C@H]1N2C(=O)NCc1ccc(F)cc1`?
TAAR1 antag: inactive; HTR2A ag: inactive; CHRM1 agonist: inactive; CHRM1 antagonist: inactive; M1 PAM: inactive; TAAR1 agonist: inactive

Results for C=C1C[C@]2(O)[C@@]3(C)CCC(=O)C(C)(C)C3=C(O)C(=O)[C@@]2(C)[C@@H]2C(=O)O[C@@](C)(C(=O)OC)C(=O)[C@@]12C ?
TAAR1 antag: inactive; HTR2A ag: inactive; CHRM1 agonist: inactive; CHRM1 antagonist: inactive; M1 PAM: inactive; TAAR1 agonist: inactive

Results for CN(C)CC1CSCCC1(O)c1cccc(Cl)c1 (configuration not stated) ?
TAAR1 antag: inactive; HTR2A ag: inactive; CHRM1 agonist: inactive; CHRM1 antagonist: inactive; M1 PAM: inactive; TAAR1 agonist: inactive

Results for CC1CCOC(=O)C=CC=CC(=O)OC2CC3OC4C5OC5(C)C(O)CC4(COC(=O)C1O)C2(C)C31CO1 (configuration not stated) ?
TAAR1 antag: inactive; HTR2A ag: inactive; CHRM1 agonist: inactive; CHRM1 antagonist: inactive; M1 PAM: inactive; TAAR1 agonist: inactive

How did CCCCC1C(=O)NC(=S)N(C)C1=O (configuration not stated) do in these assays?
TAAR1 antag: inactive; HTR2A ag: inactive; CHRM1 agonist: inactive; CHRM1 antagonist: inactive; M1 PAM: inactive; TAAR1 agonist: inactive

How did COc1ccc(C(=O)C2CCCN(Cc3ccc(C)s3)C2)c(OC)c1 (configuration not stated) do in these assays?
TAAR1 antag: inactive; HTR2A ag: inactive; CHRM1 agonist: inactive; CHRM1 antagonist: inactive; M1 PAM: inactive; TAAR1 agonist: inactive

Results for COC(=O)C1=C(c2ccc(F)cc2OCc2ccccc2)C[C@@H]2CC[C@H]1N2C(=O)NCc1ccccc1C(F)(F)F ?
TAAR1 antag: inactive; HTR2A ag: inactive; CHRM1 agonist: inactive; CHRM1 antagonist: 31.7; M1 PAM: inactive; TAAR1 agonist: inactive

Results for COC(=O)C1=C(c2ccc(F)cc2OCc2ccccc2)C[C@@H]2CC[C@H]1N2C(=O)N1CCC(C)CC1 ?
HTR2A ag: inactive; CHRM1 agonist: inactive; CHRM1 antagonist: 78.0; M1 PAM: inactive

How did C[C@]12CC[C@H](N)CC1=CCC1C2CC[C@@]2(C)C1CC[C@@H]2O (some centres not stated) do in these assays?
TAAR1 antag: inactive; HTR2A ag: inactive; CHRM1 agonist: inactive; CHRM1 antagonist: inactive; M1 PAM: inactive; TAAR1 agonist: inactive

What do the screens show for `O=c1[nH]c(O)c(C=NC2CCCCC2)c(=O)[nH]1`?
TAAR1 antag: inactive; HTR2A ag: inactive; CHRM1 agonist: inactive; CHRM1 antagonist: inactive; M1 PAM: 25.9; TAAR1 agonist: inactive

Results for COc1ccc(C(=O)C2CCCN(Cc3cccc(C)n3)C2)c(OC)c1 (configuration not stated) ?
TAAR1 antag: inactive; HTR2A ag: inactive; CHRM1 agonist: inactive; CHRM1 antagonist: 46.0; M1 PAM: inactive; TAAR1 agonist: inactive

Results for CCCCCCCC(=O)NC(Oc1ccccc1[N+](=O)[O-])C(Cl)(Cl)Cl (configuration not stated) ?
TAAR1 antag: inactive; HTR2A ag: inactive; CHRM1 agonist: inactive; CHRM1 antagonist: inactive; M1 PAM: inactive; TAAR1 agonist: inactive
